PubChem BioAssay AID493091 (Sanford-Burnham Center for Chemical Genomics, 2011)
“And” between values parts separate entries of the source, which are not always exact repeats. Identical values can stand only once. Out of some 340,000 compounds screened, about 3,000 (0.88%) were called active. What follows is part of a selection rich in actives, with near analogues and random picks from the rest. A number with no mark means an inactive call.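 The calls were made as follows: active = inhibition above about 50% at 20 µM (limit read from the data); inactive = the rest.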

Biological target: Carboxy-terminal domain RNA polymerase II polypeptide A small phosphatase 1 (Homo sapiens) (UniProt Q9GZU7)
Sequence (Q9GZU7 76-261 limits assumed): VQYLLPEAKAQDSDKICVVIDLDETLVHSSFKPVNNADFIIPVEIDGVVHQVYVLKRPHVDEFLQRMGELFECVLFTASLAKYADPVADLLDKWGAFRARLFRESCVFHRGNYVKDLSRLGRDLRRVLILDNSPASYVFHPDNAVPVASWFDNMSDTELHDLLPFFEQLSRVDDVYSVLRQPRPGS
Test: Scp-1 phosphatase inhibitors, primary screen, biochemical, colorimetric, uHTS (AID 493091);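 also: plate controls were DMSO wells with enzyme for no effect and wells lacking enzyme for full effect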
Details: Recombinant Scp1, phosphopeptide, malachite green phosphate absorbance; at 20 µM; stronger effect = higher value
Outline: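 Test system: SCP-1 phosphatase catalytic domain, residues 76-261; measured by: colorimetric phosphate reagent with accelerator and stabiliser, absorbance at 630 nm; timing: enzyme reaction 45 min at room temperature, colour 5 min, stabilisation 30 min; also added: Phosphorylated 17-residue peptide substrate; compound dosing: one concentration, 20 µM, with 1.0% DMSO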

| Structure (SMILES) | inhibition |
| --- | --- |
| C[C@H](CO)N1C[C@H](C)[C@@H](CN(C)C(=O)NC2CCCCC2)Oc2ccc(NC(=O)c3ccncc3)cc2C1=O | 57.7% (active) |
| CCCC(C(=O)N1CCOCC1)N1C(=O)C2C3C=CC(C3)C2C1=O (centres undefined) | 1.46% |
| CC(=O)CSc1nc(CCc2ccccc2)c(C#N)c(=O)[nH]1 | -7.04% |
| Cc1nc2ccc(C(=O)N(C)CC3CCCN(CCc4ccc(Cl)cc4)C3)cc2[nH]1 (centres undefined) | -5.73% |
| Nn1c(SCC(=O)Nc2nccs2)nnc1-c1ccco1 | 1.62% |
| Cc1c(CCC(=O)O)c(=O)oc2cc3occ(-c4ccccc4)c3cc12 | -18.2% |
| O=C(CSc1nc2ccccc2c(=O)[nH]1)Nc1nc(-c2ccc(Br)cc2)cs1 | 3.75% |
| O=C(CNC(=O)C(c1ccccc1)c1ccccc1)N/N=C\c1ccc2c(c1)OCO2 | 59.5% (active) |
| Cc1cc(=O)[nH]c(N/N=C/c2c(C)nn(-c3ccccc3Cl)c2Cl)n1 | -253% |
| C=Cc1ccc(C(=O)N2CCCC(CCC(=O)N3CCN(c4ccccn4)CC3)C2)cc1 (centres undefined) | 87.9% (active) |
| Cc1ccccc1NC(=O)CN1C(=O)N/C(=C\c2cccn2-c2cccc(C(=O)O)c2)C1=O | 65.5% (active) |
| CC(=O)c1sc2nc(SCC(=O)N3CCCCC3)[nH]c(=O)c2c1C | 7.94% |
| CN(c1ccccc1)S(=O)(=O)c1ccc(Cl)c(C(=O)OCC(=O)NCc2ccco2)c1 | 81.1% (active) |
| Cc1ccc(NC(=O)C(=O)NCc2ccco2)c(C)c1 | -2.49% |
| COC(=O)c1sccc1NC(=O)CSc1ccccc1NS(=O)(=O)c1cc(Cl)ccc1Cl | -13.4% |
| O=C(O)c1cccc(NC(=O)c2cc(-c3cccc(Cl)c3)nc3ccccc23)c1 | 5.17% |
| COc1ccc(C(=O)NCc2nnc(SCC(=O)NC3=NCCS3)n2C)cc1 | -3.07% |
| O=C(Cn1cnc2ccccc2c1=O)Nc1cccc(S(=O)(=O)N2CCCCC2)c1 | -7.43% |
| CC(=O)c1ccc(N2CCN(C(=O)c3ccc(Cl)c(S(=O)(=O)NC4CC4)c3)CC2)c(F)c1 | -5.7% |
| CCN1/C(=C/c2ccc3ccc(C)cc3[n+]2CC)Sc2ccccc21 | 64.2% (active) |
| CN(C)C=NC(=O)c1cccn1-c1ncc(C(F)(F)F)cc1Cl | -4.15% |
| Cc1ccc(N=Cc2c(O)n(-c3nccs3)c(=O)c3ccccc23)c(C)c1 | 51.3% (active) |
| O=C(COc1ccccc1)Nc1ccc(N2CCN(C(=O)c3cccs3)CC2)cc1 | -5.15% |

| Structure (SMILES) | inhibition |
| --- | --- |
| N#CCCN1CCN(S(=O)(=O)c2ccc(S(=O)(=O)NC3CCCCC3)cc2)CC1 | -9.7% |
| COc1ccccc1C(C)NC(=O)Cc1ccsc1 (centres undefined) | 1.45% |
| O=C(CCn1ccc([N+](=O)[O-])n1)Nc1nccs1 | -5.19% |
| O=C(O)COCC(=O)NCc1csc2ccc(Cl)cc12 | 11.2% |
| CSc1nc(-c2ccco2)nn1C(=O)c1ccccc1Cl | -10.4% |
| CSCCC(NS(=O)(=O)c1ccc(C)cc1)C(=O)N(C)CC(=O)Nc1ccccc1Br (centres undefined) | -5.24% |
| CCOC(=O)CNC(=O)c1nn(-c2cccc(OC)c2)c(=O)c2ccccc12 | 1.07% |
| O=C(Nc1ccc(-c2ccc3nncn3n2)cc1)C1CCCCC1 | -12.9% |
| O=c1c(-c2ccccc2)cnc2n1CCS2 | -9.56% |
| O=C(CCc1ccc(S(=O)(=O)N2CCOCC2)cc1)Nc1ccc2ccccc2c1 | -11.8% |
| Cc1noc(C)c1NC(=O)Nc1cccc2c1O[C@H](CN(C)C(=O)Nc1ccccc1)[C@@H](C)CN([C@H](C)CO)C2=O | -8.19% |
| COc1ccc(Cl)cc1C=CC=NNC(=O)c1ccncc1 | 54.2% (active) |
| Cc1ccn2c(=O)nc(SCC(=O)NCc3ccc4c(c3)OCO4)nc2c1 | 73.6% (active) |
| CC(C)(C)OC(=O)NCCCCCNC(=O)c1[nH]cnc1C(=O)Nc1nccs1 | -11.3% |
| Cc1c(CCOC(=O)CC23CC4CC(CC(C)(C4)C2)C3)sc[n+]1Cc1ccc([N+](=O)[O-])cc1 | 12.7% and 5.4% |
| O/N=C1\CC2(Cc3nonc31)OCCO2 | -5.88% |
| CC1CC(=O)N(CC(=O)Nc2cccc(Cl)c2)c2ccccc2S1(=O)=O (centres undefined) | -2.39% |
| O=c1c2cc(-c3ccccc3)sc2nc2n1N=C(c1cccs1)CS2 | 79.1% (active) |
| S=C(NCCCc1ccccc1)Nc1ccc(Br)cc1 | -8.32% |
| O=C1C(=O)N(c2ccccc2)c2ccccc21 | -4.37% |
| O=C(c1ccccc1F)N1CCN(S(=O)(=O)c2ccc(Br)cc2)CC1 | -10.3% |
| CCCc1cc(=O)[nH]c(SCC(=O)Nc2ccc(C(=O)Nc3ccccc3OC)cc2)n1 | -2.71% |
| O=c1c(Cl)c(NCc2ccc(F)cc2Cl)cnn1C12CC3CC(CC(C3)C1)C2 | 17.9% |

| Structure (SMILES) | inhibition |
| --- | --- |
| O=C(COC(=O)c1cccs1)NCc1cccs1 | -4.94% |
| CCn1ncc(CNC(=O)C2(C)CC2(Br)Br)c1C (centres undefined) | -6.32% |
| CC(C)OC(=O)CN1CCN(c2ccc(Cl)cc2)CC1 | 4.48% |
| C[C@H](NC(=O)C1CC(=O)N(c2ccc3c(c2)OCO3)C1)C(=O)NCc1ccco1 (some centres undefined) | -2.53% |
| CCOC(=O)c1cnc(SCC(=O)NCc2ccco2)nc1N | -2.2% |
| Cc1ccc(S(=O)(=O)NCC(C)NS(C)(=O)=O)cc1 (centres undefined) | -4.62% |
| CC(=O)c1ccc(NC(=O)CSc2nc3ccccc3c(=O)n2CCCN2CCOCC2)cc1 | -7.5% |
| CCOc1ccc(OCC)c(NC(=O)CCS(=O)(=O)c2ccc(C)cc2)c1 | -14.2% |
| O=C(CCC1CCCN(C(=O)c2ccc(F)c(F)c2)C1)N1CCN(c2ccccn2)CC1 (centres undefined) | -8.35% |
| N#Cc1c(N2CCCCC2)nc(N)c2c(N)nc(SCC(=O)O)cc12 | 65.9% (active) |
| COc1ccccc1NC(=O)c1ccc(N2CC3CC(C2)c2cccc(=O)n2C3)c(NC(=O)c2cccnc2)c1 (centres undefined) | -3.99% |
| O=C(Cn1cnc([N+](=O)[O-])n1)NCCc1ccccc1 | -2.5% |
| Cc1ccc(S(=O)(=O)NCCC(=O)NNC(=O)C2COc3ccccc3O2)cc1 (centres undefined) | -1.94% |
| Cc1ccc(NC(=O)c2cc(-c3ccc(C)o3)nc3ccccc23)nc1 | 67.5% (active) |
| COc1ccc(CCNC(=O)COC(=O)c2cnc(Cl)c(Cl)c2)cc1 | -7.74% |
| O=C(COC(=O)c1cnc(Cl)c(Cl)c1)NCc1ccco1 | 53.3% (active) |
| O=S(=O)(Nc1ccc(O)c2ccccc12)c1ccc(OC(F)(F)F)cc1 | -14.4% |
| CN(C(=O)COC(=O)Cc1ccccc1[N+](=O)[O-])C1CCS(=O)(=O)C1 (centres undefined) | 1.98% |
| COC(=O)C1C(=O)NCC1c1ccc(OC)cc1 (centres undefined) | -1.05% |
| CCOC(=O)N1CCN(c2c(NCCN3CCN(c4ccccc4F)CC3)c(=O)c2=O)CC1 | -8.45% |
| O=C(Cn1cc(/C=N/NC(=O)c2cccc(C(F)(F)F)c2)c2ccccc21)Nc1ccc(F)cc1 | 90.8% (active) |
| O=C(COC(=O)c1ccccc1O)NCc1ccco1 | 67.2% (active) |
| Cn1cnc([N+](=O)[O-])c1Sc1ccccc1 | -15.4% |

| Structure (SMILES) | inhibition |
| --- | --- |
| CCOC(=O)C1CCCN(C(=O)CN(c2ccc(OC)cc2)S(=O)(=O)c2c(C)noc2C)C1 (centres undefined) | 57.4% (active) |
| COc1ccc2oc(=N)c(C(=O)Nc3ccc(Br)cc3)cc2c1 | 2.27% |
| Cc1cc(C(=O)OCC(=O)N2c3ccccc3NC(=O)C2(C)C)c(C)n1-c1ccccc1 | -10.3% |
| COC(=O)Cc1c(-c2[nH]c3ccccc3c2CC(=O)OC)[nH]c2ccccc12 | -13.3% |
| COc1ccc2c(C)c(CCC(=O)NC3CC3)c(=O)oc2c1C | -1.31% |
| C[N+](C)(C)CCNC(=O)c1cc[n+](Cc2ccccc2)c(/C=N/O)c1 | 99.5% (active) |
| Brc1ccc(-c2nnc(-c3ccccc3)o2)o1 | 2.87% |
| Cn1c2ccccc2c(=O)c2c(=O)n(Cc3ccco3)c(COc3ccccc3)nc21 | 92.9% (active) |
| CCNC(=S)NCC | -5.72% |
| Cc1ccn2c(=O)nc(SCC(=O)NCc3ccc(F)cc3)nc2c1 | 16.3% |
| COc1ccc(NC(=O)Nc2ccc3c(c2)C(=O)N([C@H](C)CO)C[C@H](C)[C@@H](CN(C)C(=O)Nc2ccc4c(c2)OCO4)O3)cc1 | 48.8% |
| Nc1ncc(CN2CCCC(C(=O)Nc3ccc(-c4ccco4)cc3)C2)cn1 (centres undefined) | -3.44% |
| COc1ccccc1/C=C/C=N/NC(=O)CN1CCN(Cc2ccccc2)CC1 | -7.3% |
| CC(C)C(=O)NC(NC(=S)NC1CCS(=O)(=O)C1)C(Cl)(Cl)Cl (centres undefined) | -9.76% |
| CC12CCC(C(=O)N3CCN(c4ncccn4)CC3)(c3nc4ccccc4nc31)C2(C)C (centres undefined) | -9.3% |
| COc1ccc(NC(=O)COC(=O)c2n[nH]c3ccccc23)c(OC)c1 | -9.82% |
| O=C(COC(=O)c1ccc(O)cc1)Nc1nccs1 | -1.45% |
| Cc1c(Cl)c([N+](=O)[O-])nn1CCCC(=O)NC(C)c1ccccc1 (centres undefined) | -27.1% |
| Cc1cc(C)nc(NS(=O)(=O)c2ccc(N3C(=O)C4CCCCC4C3=O)cc2)n1 (centres undefined) | -3.6% |
| O=S(=O)(c1ccc(Br)c2ccccc12)N1CCOCC1 | -7.33% |
